Results as given in ChEMBL document CHEMBL4152200, “Targeting the entrance channel of NNIBP: Discovery of diarylnicotinamide 1,4-disubstituted 1,2,3-triazoles as novel HIV-1 NNRTIs with high potency against wild-type and E138K mutant virus” (Eur J Med Chem, 2018).

System: TZM
Experiment: Cytotoxicity against human TZM-bl cells by CytoTox-Glo reagent-based assay
Assay type: cell-based
How it was run: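 TZM-bl cells exposed to compound at various concentrations. Cytotoxicity measured by CytoTox-Glo assay.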

## Cc1cc(/C=C/C#N)cc(C)c1Nc1ccnc(Nc2ccc(C#N)cc2)n1 [RILPIVIRINE]
  CC50: > 341 µM
